Laboratory results taken from ChEMBL document CHEMBL1153573, “Synthesis of a series of N6-substituted adenosines with activity against trypanosomatid parasites” (Eur J Med Chem, 2009).

test system: Trypanosoma brucei rhodesiense; test: Antitrypanosomal activity against Trypanosoma brucei rhodesiense STIB 900 after 72 hrs by alamar blue based microplate assay; type: functional, organism-based; conditions: STIB 900, 72 h
Method in brief: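 Bloodstream-form T. b. rhodesiense STIB 900, 10⁴ per well, in minimum essential medium with 2-mercaptoethanol and 15% heat-inactivated horse serum. Serial dilutions spanning […]. Incubated 37 °C, 5% CO₂, 72 h. Resazurin (Alamar Blue) then added and incubation continued. Fluorescence read at ex 536/em 588 nm as percent of control, IC50 calculated. Melarsoprol standard.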

Point of comparison: `CC(=O)Nc1ccc(C(=O)NCCOCCNc2ncnc3c2ncn3[C@@H]2O[C@H](CO)[C@@H](O)[C@H]2O)cc1`, IC50 132 µM. Against it:
- COc1cccc(CC(=O)NCCOCCNc2ncnc3c2ncn3[C@@H]2O[C@H](CO)[C@@H](O)[C@H]2O)c1 — the same, 132 µM
- COc1ccc(CC(=O)NCCOCCNc2ncnc3c2ncn3[C@@H]2O[C@H](CO)[C@@H](O)[C@H]2O)cc1OC — 14-fold lower, 9.2 µM
- O=C(Cc1cccc2ccccc12)NCCOCCNc1ncnc2c1ncn2[C@@H]1O[C@H](CO)[C@@H](O)[C@H]1O — higher, > 170 µM
- O=C(NCCOCCNc1ncnc2c1ncn2[C@@H]1O[C@H](CO)[C@@H](O)[C@H]1O)c1ccc(Oc2ccccc2)cc1 — 13-fold lower, 10 µM
- O=C(CCCc1c[nH]c2ccccc12)NCCOCCNc1ncnc2c1ncn2[C@@H]1O[C@H](CO)[C@@H](O)[C@H]1O — 3.5-fold lower, 37.6 µM
- COc1ccc(C(=O)NCCOCCNc2ncnc3c2ncn3[C@@H]2O[C@H](CO)[C@@H](O)[C@H]2O)cc1OC — higher, > 170 µM
- O=C(CCCc1ccc([N+](=O)[O-])cc1)NCCOCCNc1ncnc2c1ncn2[C@@H]1O[C@H](CO)[C@@H](O)[C@H]1O — within 1.5-fold, 88.7 µM
- O=C(Cc1c(Cl)cccc1Cl)NCCOCCNc1ncnc2c1ncn2[C@@H]1O[C@H](CO)[C@@H](O)[C@H]1O — 2.7-fold lower, 49.7 µM
- O=C(NCCOCCNc1ncnc2c1ncn2[C@@H]1O[C@H](CO)[C@@H](O)[C@H]1O)C(c1ccccc1)c1ccccc1 — 1.5-fold lower, 85.9 µM
- O=C(NCCOCCNc1ncnc2c1ncn2[C@@H]1O[C@H](CO)[C@@H](O)[C@H]1O)c1ccc(F)c(F)c1 — within 1.5-fold, 167 µM
- O=C(CCCc1ccccc1)NCCOCCNc1ncnc2c1ncn2[C@@H]1O[C@H](CO)[C@@H](O)[C@H]1O — 33-fold lower, 4 µM
- CC(C)=CC(=O)NCCOCCNc1ncnc2c1ncn2[C@@H]1O[C@H](CO)[C@@H](O)[C@H]1O — within 1.5-fold, 125 µM
- O=C(NCCOCCNc1ncnc2c1ncn2[C@@H]1O[C@H](CO)[C@@H](O)[C@H]1O)c1cccc(F)c1 — 9.7-fold lower, 13.6 µM
- O=C(CCCOc1ccccc1)NCCOCCNc1ncnc2c1ncn2[C@@H]1O[C@H](CO)[C@@H](O)[C@H]1O — 39-fold lower, 3.4 µM
